The species entered for experiment [1] is Mus musculus. In words: PGE-2 level was assayed in RAW 264.7 macrophages after a 20h stimulation with LPS followed by incubation with compound and arachidonic acid for 2 hr. It is filed as functional. In a few lines: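 RAW 264.7 cells first stimulated with LPS for 20 h, then washed and incubated 2 h with compound plus arachidonic acid. PGE₂ measured to assess COX-2 activity in intact cells.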

Experiment [2] is filed under the species Mus musculus. In words: PGE-2 levels were assayed in LPS stimulated RAW 264.7 macrophages for 20h in either presence or absence of compound. It is filed as functional. In a few lines: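 Murine RAW 264.7 cells grown in DMEM with 2 mM glutamine, antibiotics and 10% FBS. Cells at 2 × 10⁶/mL exposed to E. coli LPS 1 µg/mL, 37 °C, 20 h, with compound or vehicle. PGE₂ in supernatants by radioimmunoassay. […] Cytotoxicity checked by MTT reduction.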

The species entered for experiment [3] is Homo sapiens. In words: Percent inhibition of neutrophils (chemiluminescence) was determined at 10 uM concentration in TPA-induced luminol chemiluminescence assay.
The species named for experiment [4] is Mus musculus. Nature of the experiment: Inhibitory activity against LPS stimulated RAW 264.7 macrophages. It is filed as functional. The conditions noted are these: RAW264.7. In a few lines:
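Murine RAW 264.7 cells grown in DMEM with 2 mM glutamine, antibiotics and 10% FBS. Cells at 2 × 10⁶/mL exposed to E. coli LPS 1 µg/mL, 37 °C, 20 h, with compound or vehicle. PGE₂ in supernatants by radioimmunoassay. Cytotoxicity checked by MTT reduction.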

Experiment [5] in a line: Percentage inhibition of H/XO (chemiluminescence) was determined at 10 uM concentration. The essentials:
(§1)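 Cell-free superoxide made by the hypoxanthine/xanthine oxidase system, with chemiluminescence recorded.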

Experiment [6] relates to Mus musculus. In words: PGE-2 levels were assayed in inflamed paw after 5 hr carrageenan paw edema test in mice. In kind it is functional. In a few lines: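 Carrageenan-injected mice (oral compound 1 h prior, Tween 80/saline vehicle) killed by cervical dislocation 5 h after carrageenan. Right hind paws homogenized and PGE₂ measured in homogenates; stomachs handled the same way. Mean ± SEM, n 6-12; ANOVA with Dunnett's t-test.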
On the technique in general: In the carrageenan paw model, swelling and tenderness develop within hours.

The test system of experiment [7] is Mus musculus. In words: Antiinflammatory activity, assessed by the carrageenan paw edema test in mice. It is filed as functional. In a few lines:
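Mice dosed orally with compound at 20 mg/kg (reference at 10 mg/kg) in Tween 80/saline 1/99 v/v, 1 h before subplantar 3% w/v carrageenan (0.05 mL) in right hind paw. Paw volumes by plethysmometer at 1, 3 and 5 h; edema values at 3 h. Mean ± SEM, n 6-12; ANOVA with Dunnett's t-test.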

Experiment [8] in a line: (§2) Inhibition of chemiluminescence generated by hypoxanthine/ xanthine oxidase was determined. On the set-up: concentration or dose not given beside the values. The conditions noted are these: concentration not given here. The essentials:
as §1

Experiment [9] is filed under the species Homo sapiens. In words: Percent inhibition of neutrophils (chemiluminescence) was determined at 10 uM concentration. It is filed as functional. In a few lines: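 Purified human neutrophils at 2.5 × 10⁶ cells/mL with luminol 40 µM and TPA 1 µM; chemiluminescence recorded. Compounds tested at 10 µM; mean ± SEM.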
Experiment [10] is described as follows: as §2. The settings on record: concentration not given here. The essentials:
as §1

As a reminder, the inhibition is how much of the control response was suppressed. What is called IC50 is the concentration that gives 50% inhibition.

In the case of `CCOC(=O)c1cc2ccccn2/c(=N/c2ccc(OC)cc2)n1`, the “PGE2 Level” value in the experiment listed under Mus musculus [1] turned out to be 9.6 ng/mL; in the experiment filed under Mus musculus [2] it was 12 ng/mL; with Mus musculus [6], 78.7 ng/mL. This compound also registered an inhibition at 10 µM in the experiment listed under Homo sapiens [3] of 75.9%. Also, it took 3.5 µM to reach half-maximal inhibition in the experiment listed under Mus musculus [4] (IC50). This compound displayed an inhibition in [5] of 93.3%. The compound also had an Edema with Mus musculus [7] of 91.6 µL.

Consider `CCOC(=O)c1cc2ccccn2/c(=N/c2ccc(Cl)cc2)n1`, for which the “PGE2 Level” value in the experiment filed under Mus musculus [1] was determined as 10.6 ng/mL; in the experiment filed under Mus musculus [2], 8.2 ng/mL; with Mus musculus [6] it was 83.3 ng/mL. The compound also yielded an inhibition in experiment [8] of 31.3%. In the experiment listed under Homo sapiens [3], this compound registered an inhibition at 10 µM of 38.8%. The compound further gave an IC50 in the experiment filed under Mus musculus [4] of 0.4 µM. Further, the Edema in the experiment on Mus musculus [7] was 102 µL.

For the compound `CCOC(=O)c1cc2ccccn2c(=S)n1`, the “PGE2 Level” value worked out at 8.2 ng/mL in the experiment filed under Mus musculus [1], 12.8 ng/mL in the experiment filed under Mus musculus [2] and 89.7 ng/mL in the experiment on Mus musculus [6]. Besides, the inhibition in experiment [8] came to 43.3%. The inhibition at 10 µM in the experiment filed under Homo sapiens [3] is 51.8%. For the same compound, in the experiment listed under Mus musculus [4], the 50% inhibitory concentration (IC50) turned out to be 1.7 µM. For the same compound, the Edema in the experiment on Mus musculus [7] stood at 105.2 µL.

`CCOC(=O)c1cc2ccccn2c(=O)n1`: the “PGE2 Level” value in the experiment filed under Mus musculus [1] was found to be 10.6 ng/mL; in the experiment filed under Mus musculus [2], 16.9 ng/mL; in the experiment on Mus musculus [6], 85.4 ng/mL. Besides, in experiment [8], the inhibition was determined as 26.6%. This compound also gave an inhibition at 10 µM in the experiment listed under Homo sapiens [3] of 29.9%. For the same compound, the Edema in the experiment on Mus musculus [7] worked out at 121.9 µL.

In the case of `CCOC(=O)c1cc2ccccn2/c(=N/c2ccc(Br)cc2)n1`, the entries for the “PGE2 Level” value in the experiment listed under Mus musculus [1], in the experiment listed under Mus musculus [2] and with Mus musculus [6] were 9.5 ng/mL, 14.8 ng/mL and 76.9 ng/mL, respectively. This compound also had an inhibition in experiment [8] of 32.2%. In the experiment listed under Homo sapiens [3], this compound registered an inhibition at 10 µM of 24.8%. Moreover, the Edema in the experiment with Mus musculus [7] was found to be 80.8 µL.

With `CS(=O)(=O)Nc1ccc([N+](=O)[O-])cc1OC1CCCCC1` [NS-398], the PGE2 Level in the experiment listed under Mus musculus [1] was 2.1 ng/mL; in the experiment listed under Mus musculus [2] it was 3.7 ng/mL; in the experiment with Mus musculus [6] it was 53 ng/mL. In the experiment filed under Mus musculus [4], this compound displayed an IC50 of 0.0021 µM. Also, the Edema with Mus musculus [7] is 97.2 µL.

For the compound `CCOC(=O)c1cc2ccccn2/c(=N/c2ccccc2)n1`, the entries for the “PGE2 Level” value in the experiment listed under Mus musculus [1], in the experiment filed under Mus musculus [2] and with Mus musculus [6] were 11 ng/mL, 10.9 ng/mL and 70.6 ng/mL, respectively. Besides, the inhibition in [5] is 57.1%. Also, in the experiment with Mus musculus [7], the Edema amounted to 82.2 µL. The compound further returned an inhibition at 10 µM in the experiment listed under Homo sapiens [9] of 52.3%.

In the case of `CCOC(=O)c1cc2ccccn2/c(=N/c2ccc(F)cc2)n1`, the “PGE2 Level” value in the experiment filed under Mus musculus [1] amounted to 8.9 ng/mL; in the experiment listed under Mus musculus [2], 11.8 ng/mL; with Mus musculus [6], 82.5 ng/mL. In experiment [8], this compound displayed an inhibition of 49.6%. Besides, in the experiment listed under Homo sapiens [3], testing at 10 µM gave an inhibition of 44.4%. In the experiment filed under Mus musculus [4], the IC50 was found to be 1.5 µM. In addition, the Edema in the experiment with Mus musculus [7] was determined as 103.9 µL.

Regarding `CCOC(=O)c1cc2ccccn2/c(=N/c2ccc(C)cc2)n1`, the “PGE2 Level” value in the experiment listed under Mus musculus [1] was 13.5 ng/mL; in the experiment filed under Mus musculus [2], 13.3 ng/mL; in the experiment on Mus musculus [6], 71 ng/mL. In the experiment listed under Mus musculus [4], the IC50 worked out at 1.7 µM. Besides, the inhibition in experiment [5] stood at 49.1%. In addition, the Edema with Mus musculus [7] amounted to 92.4 µL. In the experiment listed under Homo sapiens [9], this compound had an inhibition at 10 µM of 31.1%.

In turn, `[S-]c1nc2ccccc2c2cccc[n+]12` returned an inhibition in experiment [10] of 51.6%. Moreover, the PGE2 Level in the experiment listed under Mus musculus [1] turned out to be 10.3 ng/mL; in the experiment listed under Mus musculus [2], 16.9 ng/mL. In the experiment listed under Homo sapiens [3], this compound registered an inhibition at 10 µM of 53.7%.
